According to ChEMBL document CHEMBL1152796, “Azole antimicrobial pharmacophore-based tetrazoles: synthesis and biological evaluation as potential antimicrobial and anticonvulsant agents” (Bioorg Med Chem, 2009):
Converted amounts (≈) assume the structure as drawn. The source made the active and inactive calls. No cut-off for these calls is given here.

Columns and labels:
[1] = system: Aspergillus fumigatus; assay: Antifungal activity against Aspergillus fumigatus isolate after 72 hrs by twofold serial dilution method; format: functional
[2] = system: Candida albicans; assay: Antifungal activity against Candida albicans isolate after 72 hrs by twofold serial dilution method; format: functional
[3] = system: Candida tropicalis; assay: Antifungal activity against Candida tropicalis isolate after 72 hrs by twofold serial dilution method; format: functional, organism-based
[4] = system: Klebsiella pneumoniae; assay: Antibacterial activity against Klebsiella pneumoniae isolate at 1 mg/mL after 24 hrs by agar diffusion method; format: functional; conditions: read-out: Diameter of inhibition zone
Outline: (§1)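 Agar disc diffusion: 5 mm sterile paper discs soaked in 1 mg/mL test solution in DMSO were placed on agar seeded with the organism, in triplicate, with a DMSO-only control. Bacterial plates were incubated at 37 °C for 24 h and fungal plates for 7 days. Read-out was the average inhibition-zone diameter in mm. Fungi were clinical isolates.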

[5] = system: Escherichia coli; assay: Antibacterial activity against Escherichia coli ATCC 25922 after 24 to 48 hrs by twofold serial dilution method; format: functional
Outline: (§2)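 Broth microdilution in Müller–Hinton broth. DMSO stocks at 800 were diluted twofold from 400 down to 6.25. Wells received 10^6 CFU/mL bacterial suspension and were incubated at 36 °C for 24–48 h, with controls. MIC was read per well. Duplicate assays; run only for compounds giving inhibition zones ≥14 mm.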

[6] = system: Staphylococcus aureus; assay: Antibacterial activity against Staphylococcus aureus ATCC 6538 at 1 mg/mL after 24 hrs by agar diffusion method; format: functional; conditions: ATCC 6538, 24 h, read-out: Diameter of inhibition zone; outline: as §1
[7] = system: Mus musculus; assay: Anticonvulsant activity in Wister albino mouse assessed as protection against maximal electroshock-induced seizures at 100 mg/kg, ip administered 30 mins before metrazole challenge measured after 30 mins; format: functional; conditions: route intraperitoneal
[8] = system: Bacillus subtilis; assay: Antibacterial activity against Bacillus subtilis NRRL B-14819 after 24 to 48 hrs by twofold serial dilution method; format: functional; outline: as §2
[9] = system: Mus musculus; assay: Anticonvulsant activity in Wister albino mouse assessed as protection against subcutaneous metrazole-induced seizures at 100 mg/kg, ip administered 30 mins before metrazole challenge measured after 30 mins; format: functional; conditions: route intraperitoneal
Outline: (§3)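 Wistar albino mice, either sex, 25–30 g, 3 months old, in groups of six. Compounds in DMSO were given ip at 30, 100 or 300 mg/kg; vehicle-only controls. After 30 min, metrazole 100 mg/kg in DMSO was injected sc at the posterior midline. Protection meant absence of any clonic spasm lasting ≥5 s; scored as protected/tested.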

[10] = system: Micrococcus luteus; assay: Antibacterial activity against Micrococcus luteus ATCC 21881 after 24 to 48 hrs by twofold serial dilution method; format: functional; outline: as §2
[11] = system: Aspergillus niger; assay: Antifungal activity against Aspergillus niger isolate after 72 hrs by twofold serial dilution method; format: functional, organism-based
[12] = system: Micrococcus luteus; assay: Antibacterial activity against Micrococcus luteus ATCC 21881 at 1 mg/mL after 24 hrs by agar diffusion method; format: functional; conditions: ATCC 21881, 24 h, read-out: Diameter of inhibition zone; outline: as §1
[13] = system: Pseudomonas aeruginosa; assay: Antibacterial activity against Pseudomonas aeruginosa ATCC 27853 after 24 to 48 hrs by twofold serial dilution method; format: functional; outline: as §2
[14] = system: Pichia kudriavzevii; assay: Antifungal activity against Candida krusei isolate after 72 hrs by twofold serial dilution method; format: functional, organism-based
[15] = system: Staphylococcus aureus; assay: Antibacterial activity against Staphylococcus aureus ATCC 6538 after 24 to 48 hrs by twofold serial dilution method; format: functional; outline: as §2
[16] = system: Trichophyton rubrum; assay: Antifungal activity against Trichophyton rubrum isolate after 72 hrs by twofold serial dilution method; format: functional, organism-based
[17] = system: Candida albicans; assay: Antifungal activity against Candida albicans isolate at 1 mg/mL after 7 days by twofold serial dilution method; format: functional; conditions: 168 h, read-out: Diameter of inhibition zone
[18] = system: Klebsiella pneumoniae; assay: Antibacterial activity against Klebsiella pneumoniae isolate after 24 to 48 hrs by twofold serial dilution method; format: functional; outline: as §2
[19] = system: Escherichia coli; assay: Antibacterial activity against Escherichia coli ATCC 25922 at 1 mg/mL after 24 hrs by agar diffusion method; format: functional; conditions: ATCC 25922, 24 h, read-out: Diameter of inhibition zone; outline: as §1
[20] = system: Aspergillus fumigatus; assay: Antifungal activity against Aspergillus fumigatus isolate at 1 mg/mL after 7 days by agar diffusion method; format: functional; conditions: 168 h, read-out: Diameter of inhibition zone; outline: as §1
[21] = system: Bacillus subtilis; assay: Antibacterial activity against Bacillus subtilis NRRL B-14819 at 1 mg/mL after 24 hrs by agar diffusion method; format: functional; conditions: read-out: Diameter of inhibition zone; outline: as §1
[22] = system: Pseudomonas aeruginosa; assay: Antibacterial activity against Pseudomonas aeruginosa ATCC 27853 at 1 mg/mL after 24 hrs by agar diffusion method; format: functional; conditions: ATCC 27853, 24 h, read-out: Diameter of inhibition zone; outline: as §1
[23] = system: Mus musculus; assay: Anticonvulsant activity in Wister albino mouse assessed as protection against subcutaneous metrazole-induced seizures at 300 mg/kg, ip administered 30 mins before metrazole challenge measured after 30 mins; format: functional; outline: as §3
[24] = system: Mus musculus; assay: Anticonvulsant activity in Wister albino mouse assessed as protection against subcutaneous metrazole-induced seizures at 30 mg/kg, ip administered 30 mins before metrazole challenge measured after 30 mins; format: functional; outline: as §3

| MIC [1] | MIC [2] | MIC [5] | MIC [8] | MIC [10] | MIC [13] | MIC [15] | MIC [18] | Compound | Activity [3] | zone of inhibition at 1000 µg/mL [4] | zone of inhibition at 1000 µg/mL [6] | Activity [7] | Activity [9] | Activity [11] | zone of inhibition at 1000 µg/mL [12] | Activity [14] | Activity [16] | zone of inhibition at 1000 µg/mL [17] | zone of inhibition at 1000 µg/mL [19] | zone of inhibition at 1000 µg/mL [20] | also measured |
| --- | --- | --- | --- | --- | --- | --- | --- | --- | --- | --- | --- | --- | --- | --- | --- | --- | --- | --- | --- | --- | --- |
| 12.5 µg/mL (≈ 36.2 µM) | 6.25 µg/mL (≈ 18.1 µM) | – | – | – | – | – | – | Clc1ccccc1C(c1ccccc1)(c1ccccc1)n1ccnc1 [CLOTRIMAZOLE] | – | – | – | – | – | – | – | – | – | – | – | – | – |
| ≥ 200 µg/mL | 50 µg/mL (≈ 99.2 µM) | 100 µg/mL (≈ 198 µM) | 100 µg/mL (≈ 198 µM) | ≥ 200 µg/mL | ≥ 200 µg/mL | 50 µg/mL (≈ 99.2 µM) | ≥ 200 µg/mL | Sc1nnc(COC(Cn2nnnc2Cc2ccccc2)c2ccc(Cl)cc2)n1-c1ccccc1 (configuration not stated) | inactive | ≥ 14 mm | ≥ 14 mm | 33% | 0% | inactive | ≥ 14 mm | inactive | inactive | ≥ 14 mm | ≥ 14 mm | ≥ 14 mm | zone of inhibition at 1000 µg/mL [21]: ≥ 14 mm; zone of inhibition at 1000 µg/mL [22]: ≥ 14 mm |
| – | – | – | – | – | – | – | – | OC(Cn1nnnc1Cc1ccccc1)c1ccc(Cl)cc1 (configuration not stated) | – | – | – | 67% | 100% | – | – | – | – | – | – | – | Activity [23]: 50%; Activity [24]: 0% |
| 3.12 µg/mL (≈ 7.5 µM) | 3.12 µg/mL (≈ 7.5 µM) | – | – | – | – | – | – | Clc1ccc(COC(Cn2ccnc2)c2ccc(Cl)cc2Cl)c(Cl)c1 (configuration not stated) [MICONAZOLE] | – | – | – | – | – | – | – | – | – | – | – | – | – |
| ≥ 200 µg/mL | 100 µg/mL (≈ 222 µM) | 100 µg/mL (≈ 222 µM) | 50 µg/mL (≈ 111 µM) | 50 µg/mL (≈ 111 µM) | ≥ 200 µg/mL | 25 µg/mL (≈ 55.4 µM) | ≥ 200 µg/mL | Cc1cc(C)n(C(=O)COC(Cn2nnnc2Cc2ccccc2)c2ccc(Cl)cc2)n1 (configuration not stated) | inactive | ≥ 14 mm | ≥ 14 mm | 0% | 0% | inactive | ≥ 14 mm | inactive | inactive | ≥ 14 mm | ≥ 14 mm | ≥ 14 mm | zone of inhibition at 1000 µg/mL [21]: ≥ 14 mm; zone of inhibition at 1000 µg/mL [22]: ≥ 14 mm |
| – | – | 100 µg/mL (≈ 196 µM) | 100 µg/mL (≈ 196 µM) | 100 µg/mL (≈ 196 µM) | ≥ 200 µg/mL | 100 µg/mL (≈ 196 µM) | ≥ 200 µg/mL | O=C(COC(Cn1nnnc1Cc1ccccc1)c1ccc(Cl)cc1)N/N=C/c1ccc(Cl)cc1 (configuration not stated) | inactive | ≥ 14 mm | ≥ 14 mm | 50% | 50% | inactive | ≥ 14 mm | inactive | inactive | ≥ 14 mm | ≥ 14 mm | ≥ 14 mm | zone of inhibition at 1000 µg/mL [21]: ≥ 14 mm; zone of inhibition at 1000 µg/mL [22]: ≥ 14 mm |
